From ChEMBL document CHEMBL6083209, “Pyridazinone-based derivatives as anticancer agents endowed with anti-microbial activity: molecular design, synthesis, and biological investigation” (RSC Med Chem, 2024) come the findings set out here.

Values after ≈ are worked out from the molar mass of the structure shown.

Assay [1] has as its system Staphylococcus aureus. Briefly: Antimicrobial activity against Staphylococcus aureus ATCC 29213. The assay is classed as functional.
The next assay deals with Candida albicans. Briefly: Antimicrobial activity against Candida albicans ATCC 10231 by broth microdilution method. (In general: Dilution methods test growth across graded concentrations, often in twofold steps.)
The test system of the next assay is SF-295. Briefly: Antiproliferative activity against human SF-295 cells assessed as growth inhibition at 10 uM incubated for 48 hrs by SRB method. In kind it is functional. The following applies: read-out: GI. In outline:
(§1)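 NCI-60 one-dose screen at 10 μM. Cells were grown in RPMI 1640 with 5% FBS and 2 mM L-glutamine and plated at 5000–40 000 cells/well for 24 h. Drug exposure was 48 h at 37 °C, 5% CO2. Cells were fixed with TCA, stained with 0.4% SRB and read at 515 nm. Growth is expressed as percent of untreated control and time-zero plates.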
A general note: Sulforhodamine B stains cellular protein and so reports cell mass.

For assay [2], the system named is Staphylococcus aureus. Briefly: Antimicrobial activity against Staphylococcus aureus ATCC 29213 by broth microdilution method.
The test system of the next assay is MCF7. Briefly: Antiproliferative activity against human MCF7 cells assessed as growth inhibition at 10 uM incubated for 48 hrs by SRB method. The assay is classed as functional. The settings on record: read-out: GI. In outline:
as §1

Another assay has as its system RPMI-8226. In words: Antiproliferative activity against human RPMI-8226 cells assessed as growth inhibition at 10 uM incubated for 48 hrs by SRB method. The settings on record: RPMI-8226, read-out: GI. In kind it is functional. In short, it runs like this: as §1
Another assay concerns Escherichia coli. Briefly: Antimicrobial activity against Escherichia coli ATCC 25922 by broth microdilution method.
In a further assay the test system is K562. In words: Antiproliferative activity against human K562 cells assessed as growth inhibition at 10 uM incubated for 48 hrs by SRB method. The settings on record: K562, read-out: GI. The assay is classed as functional. In short, it runs like this: as §1
The next assay concerns OVCAR-3. Briefly: Antiproliferative activity against human OVCAR-3 cells assessed as growth inhibition at 10 uM incubated for 48 hrs by SRB method. The assay is classed as functional. The settings on record: read-out: GI. In short, it runs like this: as §1
The test system of the next assay is CCRF-CEM. In words: Antiproliferative activity against human CCRF-CEM cells assessed as growth inhibition at 10 uM incubated for 48 hrs by SRB method. The assay is classed as functional. The following applies: read-out: GI. In outline:
as §1

The test system of the next assay is PC-3. In words: Antiproliferative activity against human PC-3 cells assessed as growth inhibition at 10 uM incubated for 48 hrs by SRB method. In kind it is functional. The following applies: PC-3, read-out: GI. In short, it runs like this: as §1
The test system of another assay is NCI-H522. In words: Antiproliferative activity against human NCI-H522 cells assessed as growth inhibition at 10 uM incubated for 48 hrs by SRB method. In kind it is functional. The following applies: NCI-H522, read-out: GI. In outline:
as §1

The subject of a further assay is T47D. Briefly: Antiproliferative activity against human T47D cells assessed as growth inhibition at 10 uM incubated for 48 hrs by SRB method. In kind it is functional. The following applies: read-out: GI. In outline:
as §1

For the next assay, the system named is KM12. Briefly: Antiproliferative activity against human KM12 cells assessed as growth inhibition at 10 uM incubated for 48 hrs by SRB method. The following applies: read-out: GI. In kind it is functional. In short, it runs like this:
as §1

Regarding `O=C(Nc1ccc(Cl)cc1)Nc1ccc(Cl)c(Cl)c1` [TRICLOCARBAN], 16 mg/L (≈ 50.7 µM) was the least that counted as inhibitory in the assay with Staphylococcus aureus [1] (MIC).
Turning to `O=C(Nc1ccc(-c2ccc(=O)[nH]n2)cc1)Nc1cccc(Cl)c1`, the MIC in the assay on Candida albicans is above 1020 mg/L; against Staphylococcus aureus [2], 256 mg/L (≈ 751 µM); with Escherichia coli, above 1020 mg/L. In addition, the inhibition of growth at 10 µM in the assay on SF-295 is 72.7%; with MCF7, 64%; with RPMI-8226 it was 73.5%; with K562 it was 68.4%; in the assay on OVCAR-3 it was 62.2%; in the assay on CCRF-CEM, 72.9%. Further, the inhibition of growth at 10 µM in the assay with PC-3 stood at 68%; in the assay with NCI-H522, 73.5%; with T47D, 74.7%; in the assay on KM12 it was 66.4%.

One may read the MIC as the smallest concentration in the dilution series that meets the test's criterion for growth inhibition.
